How the values were obtained:
Melanocortin receptor 4 [1] = target: T1, Melanocortin receptor 4 (Homo sapiens, UniProt P32245); experiment: Displacement of [125I]NDP-alpha-MSH from human MC4R expressed in HEK293 cells; assay type: cell-based
[2] = target: T2, Melanocyte-stimulating hormone receptor (Homo sapiens, UniProt Q01726); experiment: Activity at human MC1R expressed in HEK293 cells assessed by measuring intracellular cAMP accumulation; assay type: functional, cell-based
In short: (§1)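 Whole HEK293 cells expressing the human melanocortin receptor were incubated with ligand, and the cAMP they produced was measured as the read-out of adenylate cyclase activation.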
Target sequence in this assay (Q01726 whole entry): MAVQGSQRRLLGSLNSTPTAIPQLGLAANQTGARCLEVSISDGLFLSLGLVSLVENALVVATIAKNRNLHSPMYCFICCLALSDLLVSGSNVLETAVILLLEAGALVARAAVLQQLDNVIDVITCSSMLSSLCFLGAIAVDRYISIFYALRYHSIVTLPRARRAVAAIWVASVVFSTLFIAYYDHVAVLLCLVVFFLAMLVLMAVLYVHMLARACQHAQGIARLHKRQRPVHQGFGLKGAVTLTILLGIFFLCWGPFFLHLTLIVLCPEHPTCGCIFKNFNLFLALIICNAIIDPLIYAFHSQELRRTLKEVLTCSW

Melanocortin receptor 4 [3] = target: T1, Melanocortin receptor 4; experiment: Activity at human MC4R expressed in HEK293 cells assessed by measuring intracellular cAMP accumulation; assay type: functional, cell-based; in short: as §1
Melanocortin receptor 5 [4] = target: T3, Melanocortin receptor 5 (Homo sapiens, UniProt P33032); experiment: Displacement of [125I]NDP-alpha-MSH from human MC5R expressed in HEK293 cells; assay type: cell-based
T3 sequence (P33032 whole entry): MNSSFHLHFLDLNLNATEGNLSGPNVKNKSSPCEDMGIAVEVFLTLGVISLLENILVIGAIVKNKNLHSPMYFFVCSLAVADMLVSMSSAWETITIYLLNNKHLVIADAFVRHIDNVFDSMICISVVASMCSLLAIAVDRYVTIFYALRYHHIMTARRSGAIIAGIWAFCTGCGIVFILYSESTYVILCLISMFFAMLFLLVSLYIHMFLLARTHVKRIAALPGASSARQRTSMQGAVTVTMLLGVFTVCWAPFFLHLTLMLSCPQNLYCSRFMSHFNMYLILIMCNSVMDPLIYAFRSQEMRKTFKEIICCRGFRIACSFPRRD

[5] = target: T2, Melanocyte-stimulating hormone receptor; experiment: Displacement of [125I]NDP-alpha-MSH from human MC1R expressed in HEK293 cells; assay type: cell-based
Target sequence in this assay (Q01726 whole entry): as the sequence (Q01726 whole entry) above

Melanocortin receptor 3 [6] = target: T4, Melanocortin receptor 3 (Homo sapiens, UniProt P41968); experiment: Displacement of [125I]NDP-alpha-MSH from human MC3R expressed in HEK293 cells; assay type: cell-based
T4 sequence (P41968 whole entry): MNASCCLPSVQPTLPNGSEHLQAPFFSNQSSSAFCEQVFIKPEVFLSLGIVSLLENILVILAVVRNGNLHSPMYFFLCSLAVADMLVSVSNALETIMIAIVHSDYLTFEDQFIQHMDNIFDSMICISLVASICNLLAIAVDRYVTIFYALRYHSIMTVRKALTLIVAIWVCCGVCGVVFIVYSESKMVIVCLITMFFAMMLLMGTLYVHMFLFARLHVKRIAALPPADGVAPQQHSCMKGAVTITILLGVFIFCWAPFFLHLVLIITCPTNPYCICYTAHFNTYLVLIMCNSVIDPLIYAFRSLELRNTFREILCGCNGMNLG

Melanocortin receptor 5 [7] = target: T3, Melanocortin receptor 5; experiment: Activity at human MC5R expressed in HEK293 cells assessed by measuring intracellular cAMP accumulation; assay type: functional, cell-based; in short: as §1
Melanocortin receptor 3 [8] = target: T4, Melanocortin receptor 3; experiment: Activity at human MC3R expressed in HEK293 cells assessed by measuring intracellular cAMP accumulation; assay type: functional, cell-based; in short: as §1
Melanocortin receptor 3 [9] = target: T4, Melanocortin receptor 3; experiment: Activity at human MC3R expressed in HEK293 cells assessed as activation of adenylate cyclase; assay type: functional, cell-based; set-up: concentration or dose not given beside the values; in short: as §1
Melanocortin receptor 5 [10] = target: T3, Melanocortin receptor 5; experiment: Displacement of [125I]NDP-alpha-MSH from human MC5R expressed in HEK293 cells relative to MT-II; assay type: cell-based
In short: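 Binding efficiency was measured on whole HEK293 cells expressing hMC5R, by competition with 125I-NDP-α-MSH. It is the maximum radioligand displacement by the test compound divided by the maximum displacement caused by excess MT-II.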

Melanocortin receptor 5 [11] = target: T3, Melanocortin receptor 5; experiment: Activity at human MC5R expressed in HEK293 cells assessed as activation of adenylate cyclase; assay type: functional, cell-based; set-up: concentration or dose not given beside the values; in short: as §1
[12] = target: T2, Melanocyte-stimulating hormone receptor; experiment: Activity at human MC1R expressed in HEK293 cells assessed as activation of adenylate cyclase; assay type: functional, cell-based; set-up: concentration or dose not given beside the values
In short: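 Whole HEK293 cells expressing the human melanocortin receptor were incubated with ligand, and the cAMP they produced was measured as the read-out of adenylate cyclase activation. EC50 is the concentration giving 50% of maximal intracellular cAMP accumulation.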
Target sequence in this assay (Q01726 whole entry, looked up): as the sequence (Q01726 whole entry) above

Melanocortin receptor 4 [13] = target: T1, Melanocortin receptor 4; experiment: Activity at human MC4R expressed in HEK293 cells assessed as activation of adenylate cyclase; assay type: functional, cell-based; set-up: concentration or dose not given beside the values; in short: as §1
[14] = target: T2, Melanocyte-stimulating hormone receptor; experiment: Displacement of [125I]NDP-alpha-MSH from human MC1R expressed in HEK293 cells relative to MT-II; assay type: cell-based
Target sequence in this assay (Q01726 whole entry, looked up): as the sequence (Q01726 whole entry) above

T1 sequence (P32245 whole entry): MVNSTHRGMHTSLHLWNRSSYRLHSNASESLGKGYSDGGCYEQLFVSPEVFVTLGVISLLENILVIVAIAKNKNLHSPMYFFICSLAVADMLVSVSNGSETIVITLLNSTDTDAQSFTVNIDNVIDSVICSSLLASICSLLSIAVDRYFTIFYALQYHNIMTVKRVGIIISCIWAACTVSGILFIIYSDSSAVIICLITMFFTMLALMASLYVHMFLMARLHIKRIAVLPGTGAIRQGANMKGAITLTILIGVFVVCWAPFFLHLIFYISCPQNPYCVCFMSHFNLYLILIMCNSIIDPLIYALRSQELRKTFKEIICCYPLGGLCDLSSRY

For `NC(N)=NCCC[C@H](NC(=O)CCc1c[nH]c2ccccc12)C(=O)N1C[C@@H]2CCCN2C[C@@H]1Cc1ccccc1`, the IC50 (Melanocortin receptor 4 [1]) was greater than 10 µM, the EC50 [2] was greater than 10 µM and the EC50 (Melanocortin receptor 4 [3]) was greater than 10 µM. It also gave an IC50 (Melanocortin receptor 5 [4]) of 0.0001 µM, an IC50 [5] greater than 10 µM and an IC50 (Melanocortin receptor 3 [6]) greater than 10 µM. For the same compound, the EC50 (Melanocortin receptor 5 [7]) was greater than 10 µM and the EC50 (Melanocortin receptor 3 [8]) was greater than 10 µM.
With `O=C(CCC(=O)N1C[C@@H]2CCCN2C[C@@H]1Cc1ccccc1)NCCc1c[nH]c2ccccc12` the Activity (Melanocortin receptor 3 [9]) was 0%, the IC50 (Melanocortin receptor 4 [1]) was greater than 10 µM and the Activity (Melanocortin receptor 5 [10]) was 50%. It also gave an EC50 [2] greater than 10 µM, an EC50 (Melanocortin receptor 4 [3]) greater than 10 µM and an Activity (Melanocortin receptor 5 [11]) of 0%. For the same compound, the Activity [12] was 0%, the IC50 (Melanocortin receptor 5 [4]) was 0.0005 µM and the IC50 [5] was greater than 10 µM. The Activity (Melanocortin receptor 4 [13]) was 0%, the IC50 (Melanocortin receptor 3 [6]) was greater than 10 µM and the EC50 (Melanocortin receptor 5 [7]) was greater than 10 µM. For the same compound, the EC50 (Melanocortin receptor 3 [8]) was greater than 10 µM.
Work on `O=C(Cc1ccccc1)N1C[C@@H]2CCCN2C[C@H]1Cc1ccccc1` yielded an Activity (Melanocortin receptor 3 [9]) of 0%, an IC50 (Melanocortin receptor 4 [1]) of 0.0012 µM and an EC50 [2] greater than 10 µM. The EC50 (Melanocortin receptor 4 [3]) was greater than 10 µM, the Activity (Melanocortin receptor 5 [11]) was 0% and the Activity [12] was 0%. It also gave an IC50 (Melanocortin receptor 5 [4]) greater than 10 µM, an IC50 [5] of 0.0013 µM and an Activity (Melanocortin receptor 4 [13]) of 0%. It also gave an IC50 (Melanocortin receptor 3 [6]) of 0.005 µM, an Activity [14] of 90% and an EC50 (Melanocortin receptor 5 [7]) greater than 10 µM. The EC50 (Melanocortin receptor 3 [8]) was greater than 10 µM.
`O=C(CCc1c[nH]c2ccccc12)NCCCCCC(=O)N1C[C@@H]2CCCN2C[C@@H]1Cc1ccccc1` showed an Activity (Melanocortin receptor 3 [9]) of 0%, an IC50 (Melanocortin receptor 4 [1]) greater than 10 µM and an Activity (Melanocortin receptor 5 [10]) of 65%. For the same compound, the EC50 [2] was greater than 10 µM, the EC50 (Melanocortin receptor 4 [3]) was greater than 10 µM and the Activity (Melanocortin receptor 5 [11]) was 0%. The Activity [12] was 0%, the IC50 (Melanocortin receptor 5 [4]) was 0.0004 µM and the IC50 [5] was greater than 10 µM. It also gave an Activity (Melanocortin receptor 4 [13]) of 0%, an IC50 (Melanocortin receptor 3 [6]) greater than 10 µM and an EC50 (Melanocortin receptor 5 [7]) greater than 10 µM. It also gave an EC50 (Melanocortin receptor 3 [8]) greater than 10 µM.
`O=C(CCC(=O)N1C[C@@H]2CCCN2C[C@H]1Cc1ccccc1)NCCc1c[nH]c2ccccc12` was tested, and the Activity (Melanocortin receptor 3 [9]) was 0%, the IC50 (Melanocortin receptor 4 [1]) was greater than 10 µM and the Activity (Melanocortin receptor 5 [10]) was 60%. For the same compound, the EC50 [2] was greater than 10 µM, the EC50 (Melanocortin receptor 4 [3]) was greater than 10 µM and the Activity (Melanocortin receptor 5 [11]) was 0%. It also gave an Activity [12] of 0%, an IC50 (Melanocortin receptor 5 [4]) of 0.0001 µM and an IC50 [5] greater than 10 µM. For the same compound, the Activity (Melanocortin receptor 4 [13]) was 0%, the IC50 (Melanocortin receptor 3 [6]) was greater than 10 µM and the EC50 (Melanocortin receptor 5 [7]) was greater than 10 µM. It also gave an EC50 (Melanocortin receptor 3 [8]) greater than 10 µM.
With `O=C(CCc1c[nH]c2ccccc12)N1C[C@@H]2CCCN2C[C@H]1Cc1ccccc1` the Activity (Melanocortin receptor 3 [9]) was 0%, the IC50 (Melanocortin receptor 4 [1]) was greater than 10 µM and the EC50 [2] was greater than 10 µM. For the same compound, the EC50 (Melanocortin receptor 4 [3]) was greater than 10 µM, the Activity (Melanocortin receptor 5 [11]) was 0% and the Activity [12] was 0%. It also gave an IC50 (Melanocortin receptor 5 [4]) greater than 10 µM, an IC50 [5] of 0.004 µM and an Activity (Melanocortin receptor 4 [13]) of 0%. The IC50 (Melanocortin receptor 3 [6]) was 0.0012 µM, the Activity [14] was 50% and the EC50 (Melanocortin receptor 5 [7]) was greater than 10 µM. It also gave an EC50 (Melanocortin receptor 3 [8]) greater than 10 µM.
`O=C(Cc1ccccc1)N1C[C@@H]2CCCN2C[C@@H]1Cc1ccccc1` showed an Activity (Melanocortin receptor 3 [9]) of 0%, an IC50 (Melanocortin receptor 4 [1]) greater than 10 µM and an EC50 [2] greater than 10 µM. It also gave an EC50 (Melanocortin receptor 4 [3]) of 0.0027 µM, an Activity (Melanocortin receptor 5 [11]) of 0% and an Activity [12] of 0%. For the same compound, the IC50 (Melanocortin receptor 5 [4]) was greater than 10 µM, the IC50 [5] was 0.0022 µM and the Activity (Melanocortin receptor 4 [13]) was 30%. The IC50 (Melanocortin receptor 3 [6]) was 0.35 µM, the Activity [14] was 80% and the EC50 (Melanocortin receptor 5 [7]) was greater than 10 µM. For the same compound, the EC50 (Melanocortin receptor 3 [8]) was greater than 10 µM.
For `N=C(N)NCCC[C@H](NC(=O)CCc1c[nH]c2ccccc12)C(=O)N1C[C@@H]2CCCN2C[C@@H]1Cc1ccccc1`, the Activity (Melanocortin receptor 3 [9]) was 0%, the Activity (Melanocortin receptor 5 [10]) was 60% and the Activity (Melanocortin receptor 5 [11]) was 0%. It also gave an Activity [12] of 20% and an Activity (Melanocortin receptor 4 [13]) of 0%.
`O=C(CCc1c[nH]c2ccccc12)N1C[C@@H]2CCCN2C[C@@H]1Cc1ccccc1` gave an Activity (Melanocortin receptor 3 [9]) of 0%, an IC50 (Melanocortin receptor 4 [1]) greater than 10 µM and an Activity (Melanocortin receptor 5 [10]) of 50%. It also gave an EC50 [2] greater than 10 µM, an EC50 (Melanocortin receptor 4 [3]) greater than 10 µM and an Activity (Melanocortin receptor 5 [11]) of 0%. It also gave an Activity [12] of 0%, an IC50 (Melanocortin receptor 5 [4]) of 0.0008 µM and an IC50 [5] greater than 10 µM. It also gave an Activity (Melanocortin receptor 4 [13]) of 0%, an IC50 (Melanocortin receptor 3 [6]) greater than 10 µM and an EC50 (Melanocortin receptor 5 [7]) greater than 10 µM. The EC50 (Melanocortin receptor 3 [8]) was greater than 10 µM.

— ChEMBL document CHEMBL1137290, “Design, synthesis, and biological evaluation of a new class of small molecule peptide mimetics targeting the melanocortin receptors” (Bioorg Med Chem Lett, 2006)
